# Source: PubChem BioAssay (several laboratories)
# Sampled rows, rich in hits. Any-hit rate of the full collection: about 1.9%.
# ABHD5 PLIN5 PPI – ABHD5-PLIN5 interaction inhibitors, primary screen, cell lysate, split luciferase complementation, luminescence. AID 602281, 2012. Perilipin-5 (Homo sapiens) + 1-acylglycerol-3-phosphate O-acyltransferase ABHD5 (Homo …. 360,000 compounds, 0.78% hits. inhibition, % at 4 µM. Split G. princeps luciferase complementation, 4 h;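 active = inhibition above the mean inhibition across every tested compound plus 3 SD, cut at about 22% in these data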;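 also: 0% = DMSO only wells and the 100% control is not disclosed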
# Target sequence (Q00G26 whole entry, looked up): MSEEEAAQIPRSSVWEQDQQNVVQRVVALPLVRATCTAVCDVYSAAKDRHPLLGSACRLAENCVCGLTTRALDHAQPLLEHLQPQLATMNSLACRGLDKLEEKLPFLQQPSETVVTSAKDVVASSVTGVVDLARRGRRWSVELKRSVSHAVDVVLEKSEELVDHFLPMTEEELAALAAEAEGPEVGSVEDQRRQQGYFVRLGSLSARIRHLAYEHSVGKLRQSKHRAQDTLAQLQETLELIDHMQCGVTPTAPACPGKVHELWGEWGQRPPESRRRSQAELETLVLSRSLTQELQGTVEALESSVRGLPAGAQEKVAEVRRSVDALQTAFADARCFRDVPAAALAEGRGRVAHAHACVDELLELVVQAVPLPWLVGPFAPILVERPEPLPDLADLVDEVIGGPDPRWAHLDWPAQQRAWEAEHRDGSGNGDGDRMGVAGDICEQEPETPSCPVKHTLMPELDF
# Target sequence (Q8WTS1 whole entry, looked up): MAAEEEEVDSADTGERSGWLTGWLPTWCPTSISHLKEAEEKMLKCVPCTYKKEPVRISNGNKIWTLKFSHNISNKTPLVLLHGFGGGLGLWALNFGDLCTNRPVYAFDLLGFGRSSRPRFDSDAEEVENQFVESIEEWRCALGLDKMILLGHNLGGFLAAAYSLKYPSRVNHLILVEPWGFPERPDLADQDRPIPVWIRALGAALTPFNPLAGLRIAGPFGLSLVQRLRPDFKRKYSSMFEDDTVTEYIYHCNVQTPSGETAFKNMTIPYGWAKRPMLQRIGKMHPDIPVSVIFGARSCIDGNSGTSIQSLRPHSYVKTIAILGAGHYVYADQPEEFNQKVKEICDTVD
# Rad51 HR inh – human RAD51 strand exchange inhibitors, primary screen, biochemical, fluorescence; DNA repair protein RAD51 homolog 1 (Homo sapiens), Q06609; hRad51 DNA strand exchange, fluorescence dequenching; inhibition, % at 10 µM; 200,000 compounds, 0.085% hits;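 active = inhibition above 40% at the single screening dose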;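 also: 0% = DMSO control wells and 100% = blanks with heterologous ssDNA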
#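 System: human Rad51 nucleoprotein filaments preassembled on unlabelled ssDNA. Reagent: labelled 47-mer dsDNA for strand exchange. Schedule: 30-min compound preincubation and 15-min exchange, both room temperature. Measured by: FRET fluorescence dequenching, excitation 485 nm, emission 520 nm. Read-out: Fluorescence-based percent inhibition, control- and blank-normalised. Benchmarks: plate controls and plate blanks.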
# H9c2 TAG inh – inhibitors of triacylglycerol accumulation, primary screen, cell-based, uHTS, fluorescence, H9c2; H9c2 cells, Nile Red lipid (TAG) fluorescence; cells loaded with 200 µM oleic acid; inhibition, % at 12.5 µM; 230,000 compounds, 0.66% hits;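 active = pattern-corrected inhibition of lipid staining of at least 50% with the nuclear-stain viability signal not falling by more than 50%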;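 also: 0% = DMSO wells and 100% = triacsin C control wells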
# GAA850 FXN act – FXN promoter activators, primary screen, cell-based, luciferase luminescence, HEK293 lucGAA850; HEK293 lucGAA850 FXN promoter luciferase reporter, 24 h; percent of 10 µM SAHA response; activation, % at 6 µM; AID 540364, 2011; 360,000 compounds, 0.56% hits;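 active = activation above the average of all compounds screened plus 3 SD, cutoff fixed separately per campaign, cut at about 7.5% in these data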;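 also: 0% = DMSO wells and 100% = 10 µM SAHA wells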
# HIF activator – HIF pathway transcriptional activators, primary screen, cell-based, U2OS HRE-luciferase, luminescence; U2OS HRE-luciferase reporter; normalized: DMSO 0%, desferrioxamine 100%; AID 1910, 2009; activation, % at 7.5 µM (by protocol); 300,000 compounds, 0.32% hits;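 active = mean activation of at least 10% of the iron chelator positive control signal, with at least half of replicates also reaching 10%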
# Hsp70 activator – Hsp70 transcriptional activators, primary screen, cell-based, HeLa, Hsp70 promoter luciferase, luminescence, 10 µM; HeLa Hsp70 promoter luciferase reporter; scaled: vehicle 0, proteasome-inhibitor control 100%; activation, % at 10 µM; 200,000 compounds, 0.04% hits; AID 1203, 2008;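 active = activation above the mean across all tested compounds plus 3 SD, cutoff set per campaign, cut at about 5.5% in these data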;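 also: 100% = MG132 at 30 µM as the positive control and 0% = DMSO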
# Numbers without * were called inactive; / = no result given; ! = not confirmed by another sample.
SMILES,ABHD5 PLIN5 PPI,Rad51 HR inh,H9c2 TAG inh,GAA850 FXN act,HIF activator,Hsp70 activator
CCN(C(=O)CN1C(=O)S/C(=C\c2ccc(F)cc2)C1=O)C1CCS(=O)(=O)C1 (stereo unspecified),22.6*,/,/,-0.6,1.0,/
CCOC(=O)c1c(NC(=O)COC(=O)CC(NC(C)=O)c2ccccc2)sc(C(=O)NC)c1C (stereo unspecified),11.1,/,11.1,1.2,-0.2,/
N/C(CN1CCCCC1)=N\S(=O)(=O)c1cc(Cl)cc(Cl)c1,-2.2,7.3,-16.8,0.1,0.0,/
CN(C(=O)c1cc2c(cc1Br)OCO2)c1cccc2ccccc12,-2.8,/,25.6,0.1,/,/
COc1ccc(C(=O)NCCc2nc3cc([N+](=O)[O-])ccc3n2C)cc1,-1.0,20.5,-3.0,-1.0,25.9*,/
CC[C@]12c3[nH]c4ccc(Cl)cc4c3CCN1C(=O)[C@@H](CC(=O)NCC13CC4CC(CC(C4)C1)C3)C[C@@H]2C(=O)N1CCN(C(=O)C2CC2)CC1,1.5,/,41.5,6.3,/,/
NC(=O)C1CCCN(Cc2c(C(=O)N3CCc4ccccc4C3)nc3ccc(Cl)cn23)C1 (stereo unspecified),4.3,/,5.7,0.5,10.7*,/
O=C(NNC(=O)c1ccccc1Br)c1ccc(Cl)cc1,-10.9,5.7,/,1.7,12.2*,0.1
O=C(CN(Cc1ccc(F)cc1)C(=O)CCC(=O)Nc1nccs1)NCC1CCCO1 (stereo unspecified),14.0,/,/,1.3,30.8*,/
O=C(NNC(=S)Nc1ccccc1Cl)c1ccccc1Br,17.0,/,9.3,4.2,3.4,/
COc1ccc(CNC(=O)C2CCCN2C(=O)NCc2ccccc2)cc1 (stereo unspecified),5.8,/,/,3.0,1.5,/
O=C(CCl)c1cc2c3c(c1)CC(=O)N3CCC2,-1.5,/,/,8.6*,1.5,/
CCCCCCCCCCCCCCCC[n+]1ccccc1,21.0,/,54.1*!,-7.7,/,/
Cc1ccc(-n2c(CCC(=O)O)ccc2-c2cccs2)cc1,18.4,1.8,/,4.2,2.0,0.2
COc1ccc(/C=C/C(=O)Nc2ccc(OC)nc2)cc1,-5.4,/,/,0.0,0.3,-0.6
Nc1ccc2c(c1Cl)C(=O)c1ccc(N)c(Cl)c1C2=O,-6.7,16.0,/,8.4*,0.1,/
COc1cc([C@@H]2c3cc4c(cc3[C@@H](NC3CCN(Cc5ccccc5)CC3)[C@H]3COC(=O)[C@H]23)OCO4)cc(OC)c1O,/,-2.3,/,/,15.2*,/
O=c1c2ccccc2nc(COc2ccccc2)n1/N=C/c1ccc(O)cc1O,-0.8,/,36.1,-2.9,60.6*,/
O=C(Cn1ncc2c([nH]c3ccccc32)c1=O)N1CCOCC1,3.0,/,/,1.7,0.4,/
CC[C@@H](NC(=O)[C@@H](Cc1ccccc1)NC(=O)CC[C@H]1O[C@@H](n2ccc(=O)[nH]c2=O)[C@H](O)[C@@H]1O)c1ccccc1,-0.1,/,/,/,/,/
COc1ccc(C(=O)Nc2nc(CC(=O)NCc3c(F)cccc3F)cs2)cc1,3.0,/,10.5,2.5,/,/
CC(C)C(=O)N(c1ccc2oc(=O)sc2c1)S(=O)(=O)c1cccs1,30.1*,/,-13.8,0.1,0.0,-0.1
O=[N+]([O-])c1cc(Cl)cc(/C=N\Nc2ccccn2)c1O,5.4,4.5,0.6,-2.1,20.8*,-0.1
Cc1ccc(CNC(=O)CSCc2ccc(F)cc2)cc1,-3.7,46.1*,-20.0,0.5,-0.9,0.1
CC(/C=C1\SC(=Nc2cccnc2)NC1=O)=C\c1ccccc1,5.4,-19.3,-0.7,1.3,0.2,/
O=C(NN=C1c2ccccc2-c2ccccc21)c1cccc(Br)c1,-5.5,-2.6,/,1.4,-0.1,-0.4
COc1ccc(CC(N)c2csc(NC(=O)c3cc(C(C)(C)C)nn3Cc3ccccc3)n2)cc1 (stereo unspecified),-9.4,/,111.5*,0.4,/,/
CCOc1cc2[nH]c(=O)n(CCc3ccc(OC)c(OC)c3)c(=O)c2cc1OCC,0.7,-3.6,58.6*,1.8,0.2,-0.2
